This note sets out measurements from PubChem BioAssay.

The term viability denotes a read-out of living cells in per cent, often relative to untreated cells. The inhibition is the drop in the measured response relative to a control, in per cent.

The source made the active and inactive calls. Cut-off read from the data, not from the text of the source, unless noted: active = inhibition above about 30%; inactive = the rest.

Test [1] can be described thus: reducers of endogenous Her2 protein level, primary screen, SKBR3 breast tumor cells, AlphaScreen, ATP viability (AID 461;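 active = Her2 level under about 52% in both replicate screens, with viability over 70% of control, limit read from the data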;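 for Her2 level: lower value means less Her2 protein in the cells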;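 for viability: percent of carrier control wells set as 100% viability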). Conditions: 18-24 h, measured here: SKBR3 viability, ATP luminescence, at 10 µM. Background: In Alpha technology, singlet oxygen from a donor bead excites a nearby acceptor bead.
Test [2] deals with Receptor tyrosine-protein kinase erbB-2 (Homo sapiens) (UniProt P04626). The test is described as above. Conditions: 18-24 h, at 10 µM, stronger effect = lower value.
Receptor tyrosine-protein kinase erbB-2 (Homo sapiens), sequence (P04626 whole entry, looked up): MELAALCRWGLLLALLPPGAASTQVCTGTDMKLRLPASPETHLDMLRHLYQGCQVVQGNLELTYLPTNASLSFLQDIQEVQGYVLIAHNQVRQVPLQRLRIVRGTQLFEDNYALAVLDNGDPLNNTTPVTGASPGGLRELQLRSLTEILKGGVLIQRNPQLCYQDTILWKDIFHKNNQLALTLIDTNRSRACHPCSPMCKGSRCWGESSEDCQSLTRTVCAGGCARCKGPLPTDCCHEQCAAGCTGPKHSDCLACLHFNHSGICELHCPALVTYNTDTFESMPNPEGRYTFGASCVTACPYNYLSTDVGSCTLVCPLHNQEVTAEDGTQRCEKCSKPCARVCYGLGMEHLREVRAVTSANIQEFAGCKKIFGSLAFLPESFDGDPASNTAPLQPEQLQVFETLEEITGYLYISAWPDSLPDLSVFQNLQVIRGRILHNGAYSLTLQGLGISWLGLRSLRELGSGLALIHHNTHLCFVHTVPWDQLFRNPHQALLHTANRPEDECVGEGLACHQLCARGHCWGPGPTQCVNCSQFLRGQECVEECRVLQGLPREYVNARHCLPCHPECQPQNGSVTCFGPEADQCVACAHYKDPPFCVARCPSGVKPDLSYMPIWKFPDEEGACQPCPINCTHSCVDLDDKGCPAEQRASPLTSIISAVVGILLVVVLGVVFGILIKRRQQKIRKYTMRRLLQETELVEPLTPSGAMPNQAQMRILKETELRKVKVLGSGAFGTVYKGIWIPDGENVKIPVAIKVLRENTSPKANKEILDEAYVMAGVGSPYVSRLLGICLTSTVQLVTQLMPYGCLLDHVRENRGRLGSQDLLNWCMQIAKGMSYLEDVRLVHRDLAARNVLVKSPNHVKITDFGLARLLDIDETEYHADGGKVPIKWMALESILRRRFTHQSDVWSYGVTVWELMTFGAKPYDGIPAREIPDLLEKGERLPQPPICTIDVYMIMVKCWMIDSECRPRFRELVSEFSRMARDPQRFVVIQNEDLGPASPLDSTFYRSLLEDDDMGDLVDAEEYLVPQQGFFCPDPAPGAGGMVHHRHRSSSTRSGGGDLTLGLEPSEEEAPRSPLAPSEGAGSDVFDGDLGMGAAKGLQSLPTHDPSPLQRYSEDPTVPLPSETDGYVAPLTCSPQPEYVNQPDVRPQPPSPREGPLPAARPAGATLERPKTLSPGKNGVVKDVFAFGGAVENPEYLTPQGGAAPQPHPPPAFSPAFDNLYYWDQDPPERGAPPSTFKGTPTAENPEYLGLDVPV
Test [3] is described as follows: SK-BR-3 cell growth inhibitors, pilot screen, 24 h, human (AID 572;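 active = viability at or below 10% of carrier control in both of two separate runs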;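 note: compound exposure lasted between 18 and 24 h rather than exactly 24 h; 100% = carrier-treated control wells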). The following applies: SK-BR-3 viability, CellTiter-Glo luminescence, at 10 µM, stronger effect = lower value. For orientation: In ATP-based viability assays light output follows the ATP content of the culture.
Test [4] in a line: HUVEC growth inhibition – cell-based, human, primary screen (AID 575;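 active = viability at or below 30% in both replicate assays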;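 note: 100% = median of untreated cell wells with 0.1% DMSO on each plate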). Conditions: HUVEC proliferation, CellTiter-Glo luminescence, 72 h; at 10 µM; stronger effect = lower value. In a few lines: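 Test system: primary human umbilical vein endothelial cells; medium: endothelial basal medium with 2% FBS plus growth supplements; dosing: 10 µM compound only; times: 72 h treatment at 37 °C; signal: CTG luminescence; read-out: % viability relative to median vehicle-well signal on each plate; control set: vehicle and MePR control wells; plate: 384-well, collagen-coated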

Test [5] can be described thus: growth inhibitors of H69AR lung tumor, primary screen, human, duplicate replicates (AID 580;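 active = viability at or under a set limit in both replicates, limit being median viability minus 3 SD, cut at about 48% in these data, passing the limit was not always enough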;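 note: 100% = mean luminescence of untreated wells and 0% = no signal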). The following applies: H69AR lung tumor cells viability, ATP luminescence, 72 h; at 10 µM; stronger effect = lower value.
The nature of test [6]: reversal of MRP1-mediated doxorubicin resistance, pilot screen, H69AR cells, doxorubicin co-treatment (AID 601;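 active = viability loss from added drug above about 55%, and viability with drug at most 40%, in both replicates, limit read from the data, passing the limit was not always enough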). The following applies: CellTiter-Glo, 72 h, at 10 µM; for differential viability (reversal): stronger effect = higher value.
Test [7] in a line: 384-well plate pilot, post-Golgi transport modulator project, inhibition of yeast transport mutant growth (AID 636; in the data active = inhibition above about 31%). Conditions: absorbance 615 nm, about 18 h, stronger effect = higher value.
Test [8] can be described thus: growth suppression of yeast trafficking mutant, preliminary HTS, modulators of trafficking downstream of Golgi apparatus project, 1536-format plate, OD 615 nm (AID 637). The following applies: yeast transport mutant growth, absorbance 615 nm, 18 h; stronger effect = higher value.
Setting [9] is: H69AR cells + 2 uM doxorubicin, measured here: viability with 2 uM doxorubicin, stronger effect = lower value.
The mark [10] stands for this setting: H69AR cells, compound alone cytotoxicity.

For `O=C(Nc1ccc2c(c1)OCO2)c1nn(-c2ccccc2)c(=O)c2ccccc12`, the viability in test [1] was 108%; in test [3], 108% (inactive); in test [4], 72.8% (inactive); in test [5] it was 74.7% (inactive); in test [6] (setting [9]), 79.4%; in test [6] (setting [10]), 74.7%. In test [2], the Her2 level is 81% (inactive). For the same compound, in test [6] (H69AR cells + 2 uM doxorubicin), the differential viability (reversal) is -4.67% (inactive). The inhibition in test [7] is -1.43% (inactive); in test [8], 1.75% (inactive).

With `COc1ccc(C2C(C#N)=C(N)OC3=C2C(=O)CC(C)C3)c(OC)c1OC` (stereo not given), the viability in test [1] is 102%; in test [3], 102% (inactive); in test [4] it was 101% (inactive); in test [5] it was 100% (inactive); in test [6] (setting [9]), 96.6%; in test [6] (setting [10]), 100%. Further, in test [2], the Her2 level is 134% (inactive). Further, in test [6] (H69AR cells + 2 uM doxorubicin), the differential viability (reversal) is 3.42% (inactive). Besides, the inhibition in test [7] is 2.86% (inactive); in test [8] it was -4.83% (inactive).

With `Cc1ccc(CN2C(=O)CCC2C(=O)NC2CCCC2)cc1` (stereo not given), the viability is 132% in test [1]; 132% (inactive) in test [3]; 94.3% (inactive) in test [4]; 94.1% (inactive) in test [5]; 95.1% in test [6] (setting [9]); 94.1% in test [6] (setting [10]). In test [2], the Her2 level was 95.5% (inactive). Further, the differential viability (reversal) in test [6] (H69AR cells + 2 uM doxorubicin) was -1.04% (inactive). Further, the inhibition in test [7] is -6.13% (inactive); in test [8] it was 4.59% (inactive).

As for `Cc1cc(=O)n(-c2ccc3ccccc3n2)[nH]1`, the viability was 105% in test [1]; 105% (inactive) in test [3]; 53.6% (inactive) in test [4]; 73.4% (inactive) in test [5]; 76.2% in test [6] (setting [9]); 73.4% in test [6] (setting [10]). Besides, in test [2], the Her2 level is 101% (inactive). Moreover, the differential viability (reversal) in test [6] (H69AR cells + 2 uM doxorubicin) is -2.73% (inactive). Moreover, the inhibition was -5.73% (inactive) in test [7] and 11.1% (inactive) in test [8].

With `O=C(CN(C(=O)CCNC(=O)c1ccco1)c1ccccc1)NC1CCCC1`, the viability was 93% in test [1]; 93% (inactive) in test [3]; 103% (inactive) in test [4]; 93.5% (inactive) in test [5]; 98.9% in test [6] (setting [9]); 93.5% in test [6] (setting [10]). Besides, the Her2 level in test [2] was 112% (inactive). In test [6] (H69AR cells + 2 uM doxorubicin), the differential viability (reversal) is -5.44% (inactive). Also, the inhibition is 2.53% (inactive) in test [7] and 33.5% (active) in test [8].

Take `CCOc1ccccc1Nc1ncnc2ccccc12`: the viability in test [1] is 101%; in test [3], 101% (inactive); in test [4], 78.4% (inactive); in test [5], 82% (inactive); in test [6] (setting [9]), 80%; in test [6] (setting [10]) it was 82%. In addition, in test [2], the Her2 level is 81% (inactive). In test [6] (H69AR cells + 2 uM doxorubicin), the differential viability (reversal) was 1.99% (inactive). Moreover, the inhibition was -1.45% (inactive) in test [7] and 0.18% (inactive) in test [8].

Take `O=C(OCC(=O)N1CCC(Cc2ccccc2)CC1)c1ccc[nH]c1=O`: the viability was 80.5% in test [1]; 80.5% (inactive) in test [3]; 117% (inactive) in test [4]; 92.6% (inactive) in test [5]; 90.4% in test [6] (setting [9]); 92.6% in test [6] (setting [10]). In addition, the Her2 level in test [2] was 102% (inactive). For the same compound, the differential viability (reversal) in test [6] (H69AR cells + 2 uM doxorubicin) is 2.25% (inactive). Moreover, the inhibition in test [7] is 0.13% (inactive); in test [8], -12.3% (inactive).

For `CN1CCN(CC(=O)Nc2ccc(Cl)cc2Cl)CC1`, the viability is 85.5% in test [1]; 85.5% (inactive) in test [3]; 91.6% (inactive) in test [4]; 93.8% (inactive) in test [5]; 90.5% in test [6] (setting [9]); 93.8% in test [6] (setting [10]). Moreover, in test [2], the Her2 level is 95% (inactive). For the same compound, in test [6] (H69AR cells + 2 uM doxorubicin), the differential viability (reversal) was 3.29% (inactive). Moreover, the inhibition in test [7] was -3.29% (inactive); in test [8], 2.74% (inactive).

Regarding `CCOC(=O)c1ccc(-c2c(C(=O)OCC)oc3cc(O)c(CC)cc3c2=O)o1`, the viability in test [1] was 96.5%; in test [3], 96.5% (inactive); in test [4], 76.6% (inactive); in test [5] it was 83.3% (inactive); in test [6] (setting [9]), 103%; in test [6] (setting [10]), 83.3%. In addition, the Her2 level in test [2] is 88.5% (inactive). In addition, the differential viability (reversal) in test [6] (H69AR cells + 2 uM doxorubicin) is -19.3% (inactive). The inhibition in test [7] is -3.42% (inactive); in test [8] it was 11.6% (inactive).

For the compound `CC(C)(C)n1cnc2cc(NS(=O)(=O)c3ccc(Br)cc3)ccc21`, the viability in test [1] was 104%; in test [3] it was 104% (inactive); in test [4] it was 80.2% (inactive); in test [5], 87% (inactive); in test [6] (setting [9]), 95.4%; in test [6] (setting [10]), 87%. In test [2], the Her2 level was 69.5% (inactive). Besides, in test [6] (H69AR cells + 2 uM doxorubicin), the differential viability (reversal) is -8.39% (inactive). Further, the inhibition in test [7] was -1.58% (inactive); in test [8], -0.48% (inactive).

Consider `CCCCN(CC)CCCNC(=O)CS(=O)(=O)Cc1nc(-c2cccc(OC)c2)oc1C`, for which the viability was 92% in test [1]; 92% (inactive) in test [3]; 80.1% (inactive) in test [4]; 97.2% (inactive) in test [5]; 86.7% in test [6] (setting [9]); 97.2% in test [6] (setting [10]). In test [2], the Her2 level is 112% (inactive). Also, the differential viability (reversal) in test [6] (H69AR cells + 2 uM doxorubicin) is 10.4% (inactive). Further, the inhibition is 0.66% (inactive) in test [7] and -11.3% (inactive) in test [8].

As to `COc1ccc(-c2ccc(-c3nnc(-c4ccncc4)o3)cc2)cc1`, the viability is 130% in test [1]; 130% (inactive) in test [3]; 119% (inactive) in test [4]; 96.3% (inactive) in test [5]; 89.5% in test [6] (setting [9]); 96.3% in test [6] (setting [10]). The Her2 level in test [2] was 103% (inactive). In test [6] (H69AR cells + 2 uM doxorubicin), the differential viability (reversal) was 6.73% (inactive). Moreover, the results for the inhibition in test [7] and in test [8] were -5.87% (inactive) and 0% (inactive), respectively.

Turning to `Cc1ccc(S(=O)(=O)C2(C(=O)Nc3cccnc3)CC2)cc1`, the viability in test [1] is 92.5%; in test [3], 92.5% (inactive); in test [4], 91.6% (inactive); in test [5], 98.4% (inactive); in test [6] (setting [9]) it was 95.2%; in test [6] (setting [10]), 98.4%. Besides, the Her2 level in test [2] is 96% (inactive). In test [6] (H69AR cells + 2 uM doxorubicin), the differential viability (reversal) is 3.19% (inactive). In addition, the inhibition is -1.67% (inactive) in test [7] and -8.67% (inactive) in test [8].

As for `Cc1ccccc1NC(=O)c1c(F)c(F)c(F)c(F)c1F`, the viability is 90.5% in test [1]; 90.5% (inactive) in test [3]; 103% (inactive) in test [4]; 88.9% (inactive) in test [5]; 86% in test [6] (setting [9]); 88.9% in test [6] (setting [10]). For the same compound, the Her2 level in test [2] was 98% (inactive). Also, the differential viability (reversal) in test [6] (H69AR cells + 2 uM doxorubicin) is 2.94% (inactive). For the same compound, the inhibition in test [7] is -5.13% (inactive); in test [8], 4.1% (inactive).

Take `CCOC(=O)C1=C(C)NC(SC(C)=O)=NC1c1ccc(OC(C)=O)c(OC)c1` (stereo not given): the viability is 106% in test [1]; 106% (inactive) in test [3]; 82.9% (inactive) in test [4]; 85.3% (inactive) in test [5]; 94.5% in test [6] (setting [9]); 85.3% in test [6] (setting [10]). The Her2 level in test [2] is 95.5% (inactive). Besides, in test [6] (H69AR cells + 2 uM doxorubicin), the differential viability (reversal) was -9.22% (inactive). The inhibition is -6.84% (inactive) in test [7] and -6.36% (inactive) in test [8].
